Measured values as given in ChEMBL document CHEMBL1240355 (2010).
Converted amounts (≈) assume the structure as drawn. The source made the active and inactive calls. No cut-off for these calls is given here.

Tests used:
Salmonella enteritidis [1] = assay: Antibacterial activity against ciprofloxacin-resistant Salmonella enteritidis 5408 harboring gyrA D87Y mutant, gyrB E466D mutant, parE V461G mutant and ramR G25A mutant gene after 200 passages by CLSI method; type: functional, Salmonella enterica subsp. enterica serovar Enteritidis; details: Salmonella enterica
Salmonella enteritidis [2] = assay: Antibacterial activity against ciprofloxacin-susceptible Salmonella enteritidis 1A-revertC2 harboring gyrA D87Y/S83F mutant, parC D79N mutant, soxR R133C/R20H mutant, soxS E52K mutant and marA I111N/H115Q mutant gene after 70 passages by CLSI method; type: functional, Salmonella enterica subsp. enterica serovar Enteritidis; details: Salmonella enterica
Salmonella enteritidis [3] = assay: Antibacterial activity against wild type Salmonella enteritidis 5408 harboring gyrA D87Y mutant gene by CLSI method; type: functional, Salmonella enterica subsp. enterica serovar Enteritidis; details: Salmonella enterica
Salmonella enteritidis [4] = assay: Antibacterial activity against ciprofloxacin-susceptibility revert strain of Salmonella enteritidis 104 harboring gyrA D87Y/S83F mutant, parC D79N mutant, soxR E16G/R20H mutant and soxS E52K mutant gene after 20 passages by CLSI method; type: functional, Salmonella enterica subsp. enterica serovar Enteritidis; details: Salmonella enterica
Salmonella enteritidis [5] = assay: Antibacterial activity against ciprofloxacin-resistant Salmonella enteritidis 104 harboring gyrA D87Y/S83F mutant, soxR R20H mutant and soxS E52K mutant gene by CLSI method; details: Salmonella enterica
Salmonella enteritidis [6] = assay: Antibacterial activity against wild type Salmonella enteritidis 104 harboring gyrA D87Y mutant gene by CLSI method; type: functional, Salmonella enterica subsp. enterica serovar Enteritidis; details: Salmonella enterica
Salmonella enteritidis [7] = assay: Antibacterial activity against wild type Salmonella enteritidis 5408 harboring gyrA D87Y mutant gene after 24 hrs by spectrophotometry; type: functional, organism-based; details: Salmonella enterica subsp. enterica serovar Enteritidis
In short: (§1)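 Growth in TSB: colony from TSA (37°C, 18 h) grown overnight in 10 ml TSB, 1 ml into 100 ml TSB, shaken aerobically at 37°C. Absorbance read hourly for 8 h, then at 24 h, by spectrophotometer.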

Salmonella enteritidis [8] = assay: Antibacterial activity against wild type Salmonella enteritidis 104 harboring gyrA D87Y mutant gene assessed as width of bacterial rods by microscopy; type: functional, Salmonella enterica subsp. enterica serovar Enteritidis
Salmonella enteritidis [9] = assay: Antibacterial activity against ciprofloxacin-resistant Salmonella enteritidis 5408 harboring gyrA D87Y mutant, gyrB E466D mutant, parE V461G mutant and ramR G25A mutant gene after 24 hrs by spectrophotometry; type: functional, organism-based; details: Salmonella enterica subsp. enterica serovar Enteritidis; in short: as §1
Salmonella enteritidis [10] = assay: Antibacterial activity against wild type Salmonella enteritidis 104 harboring gyrA D87Y mutant gene after 24 hrs by spectrophotometry; type: functional, organism-based; details: Salmonella enterica subsp. enterica serovar Enteritidis; in short: as §1
Salmonella enteritidis [11] = assay: Antibacterial activity against ciprofloxacin-susceptible Salmonella enteritidis 1A-revertC2 harboring gyrA D87Y/S83F mutant, parC D79N mutant, soxR R133C/R20H mutant, soxS E52K mutant and marA I111N/H115Q mutant gene after 70 passages after 24 hrs by spectrophotometry; type: functional, organism-based; details: Salmonella enterica subsp. enterica serovar Enteritidis; in short: as §1
Salmonella enteritidis [12] = assay: Antibacterial activity against wild type Salmonella enteritidis 5408 harboring gyrA D87Y mutant gene assessed as length of bacterial rods by microscopy; type: functional, Salmonella enterica subsp. enterica serovar Enteritidis
Salmonella enteritidis [13] = assay: Antibacterial activity against ciprofloxacin-resistant Salmonella enteritidis 5408 harboring gyrA D87Y mutant, gyrB E466D mutant, parE V461G mutant and ramR G25A mutant gene assessed as reduction in swim motility after overnight incubation; type: functional, Salmonella enterica subsp. enterica serovar Enteritidis
In short: (§2)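 Swim assay: 1 µl of overnight culture spotted centrally on LB with 0.1% gellan gum, dried 1 h at room temperature, incubated overnight at 30°C. Visible spread measured with a ruler (mm). Reduction expressed relative to the parent strain.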

Salmonella enteritidis [14] = assay: Antibacterial activity against ciprofloxacin-resistant Salmonella enteritidis 5408 harboring gyrA D87Y mutant, gyrB E466D mutant, parE V461G mutant and ramR G25A mutant gene assessed as width of bacterial rods by microscopy; type: functional, Salmonella enterica subsp. enterica serovar Enteritidis
Salmonella enteritidis [15] = assay: Antibacterial activity against ciprofloxacin-resistant Salmonella enteritidis 104 harboring gyrA D87Y/S83F mutant, soxR R20H mutant and soxS E52K mutant gene assessed as reduction in swim motility after overnight incubation; type: functional, Salmonella enterica subsp. enterica serovar Enteritidis; in short: as §2
Salmonella enteritidis [16] = assay: Antibacterial activity against ciprofloxacin-susceptibility revert strain of Salmonella enteritidis 104 harboring gyrA D87Y/S83F mutant, parC D79N mutant, soxR E16G/R20H mutant and soxS E52K mutant gene assessed as reduction in swim motility after overnight incubation; type: functional, Salmonella enterica subsp. enterica serovar Enteritidis; in short: as §2
Salmonella enteritidis [17] = assay: Antibacterial activity against wild type Salmonella enteritidis 104 harboring gyrA D87Y mutant gene assessed as length of bacterial rods by microscopy; type: functional, Salmonella enterica subsp. enterica serovar Enteritidis
Salmonella enteritidis [18] = assay: Antibacterial activity against ciprofloxacin-susceptibility revert strain of Salmonella enteritidis 104 harboring gyrA D87Y/S83F mutant, parC D79N mutant, soxR E16G/R20H mutant and soxS E52K mutant gene after 24 hrs by spectrophotometry; type: functional, organism-based; details: Salmonella enterica subsp. enterica serovar Enteritidis; in short: as §1
Salmonella enteritidis [19] = assay: Antibacterial activity against ciprofloxacin-resistant Salmonella enteritidis 104 harboring gyrA D87Y/S83F mutant, soxR R20H mutant and soxS E52K mutant gene assessed as width of bacterial rods by microscopy; type: functional, Salmonella enterica subsp. enterica serovar Enteritidis
Salmonella enteritidis [20] = assay: Antibacterial activity against ciprofloxacin-resistant Salmonella enteritidis 104 harboring gyrA D87Y/S83F mutant, soxR R20H mutant and soxS E52K mutant gene after 24 hrs by spectrophotometry; type: functional, organism-based; details: Salmonella enterica subsp. enterica serovar Enteritidis; in short: as §1
Salmonella enteritidis [21] = assay: Antibacterial activity against ciprofloxacin-susceptibility revert strain of Salmonella enteritidis 104 harboring gyrA D87Y/S83F mutant, parC D79N mutant, soxR E16G/R20H mutant and soxS E52K mutant gene assessed as reduction in swarm motility after overnight incubation; type: functional, Salmonella enterica subsp. enterica serovar Enteritidis
In short: (§3)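 Swarm assay: overnight LB culture pelleted, washed once, concentrated 50-fold. 2 µl spotted on LB with 0.2% gellan gum, incubated overnight at 30°C. Colony spread measured in mm. Reduction expressed relative to the parent strain.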

Salmonella enteritidis [22] = assay: Antibacterial activity against ciprofloxacin-resistant Salmonella enteritidis 5408 harboring gyrA D87Y mutant, gyrB E466D mutant, parE V461G mutant and ramR G25A mutant gene assessed as length of bacterial rods by microscopy; type: functional, Salmonella enterica subsp. enterica serovar Enteritidis
Salmonella enteritidis [23] = assay: Antibacterial activity against ciprofloxacin-resistant Salmonella enteritidis 104 harboring gyrA D87Y/S83F mutant, soxR R20H mutant and soxS E52K mutant gene assessed as length of bacterial rods by microscopy; type: functional, Salmonella enterica subsp. enterica serovar Enteritidis
Salmonella enteritidis [24] = assay: Antibacterial activity against wild type Salmonella enteritidis 5408 harboring gyrA D87Y mutant gene assessed as width of bacterial rods by microscopy; type: functional, Salmonella enterica subsp. enterica serovar Enteritidis
Salmonella enteritidis [25] = assay: Antibacterial activity against Salmonella enteritidis by CLSI method; details: Salmonella enterica
Salmonella enteritidis [26] = assay: Antibacterial activity against ciprofloxacin-resistant Salmonella enteritidis 104 harboring gyrA D87Y/S83F mutant, soxR R20H mutant and soxS E52K mutant gene assessed as reduction in swarm motility after overnight incubation; type: functional, Salmonella enterica subsp. enterica serovar Enteritidis; in short: as §3
Salmonella enteritidis [27] = assay: Antibacterial activity against ciprofloxacin-resistant Salmonella enteritidis 5408 harboring gyrA D87Y mutant, gyrB E466D mutant, parE V461G mutant and ramR G25A mutant gene assessed as reduction in swarm motility after overnight incubation; type: functional, Salmonella enterica subsp. enterica serovar Enteritidis; in short: as §3
Salmonella enteritidis [28] = assay: Antibacterial activity against Salmonella enteritidis NCTC 13349 by CLSI method; type: functional, Salmonella enterica subsp. enterica serovar Enteritidis; details: Salmonella enterica

Question: `CN(C)[C@@H]1C(O)=C(C(N)=O)C(=O)[C@@]2(O)C(O)=C3C(=O)c4c(O)cccc4[C@@](C)(O)[C@H]3C[C@@H]12` [TETRACYCLINE] was tested. Which MIC (Salmonella enteritidis [1]) did it give?
Answer: 2 µg/mL (≈ 4.5 µM)

Question: What about the MIC (Salmonella enteritidis [2]) of the same compound?
Answer: 0.5 µg/mL (≈ 1.13 µM)

Question: And the MIC (Salmonella enteritidis [3])?
Answer: 1 µg/mL (≈ 2.25 µM)

Question: And the MIC (Salmonella enteritidis [4])?
Answer: 2 µg/mL (≈ 4.5 µM)

Question: What about the MIC (Salmonella enteritidis [5]) of the same compound?
Answer: 16 µg/mL (≈ 36 µM)

Question: And the MIC (Salmonella enteritidis [6])?
Answer: 1 µg/mL (≈ 2.25 µM)

Question: How did the Activity (Salmonella enteritidis [7]) turn out when `O=C(O)c1cn(C2CC2)c2cc(N3CCNCC3)c(F)cc2c1=O` [CIPROFLOXACIN] was run?
Answer: Active

Question: What about the Activity (Salmonella enteritidis [8]) of the same compound?
Answer: 0.43 um

Question: What about the Activity (Salmonella enteritidis [9]) of the same compound?
Answer: inactive

Question: What about the Activity (Salmonella enteritidis [10]) of the same compound?
Answer: Active

Question: What about the Activity (Salmonella enteritidis [11]) of the same compound?
Answer: Active

Question: What about the Activity (Salmonella enteritidis [12]) of the same compound?
Answer: 1.1 um

Question: What about the “inhibition (INH)” value (Salmonella enteritidis [13]) of the same compound?
Answer: 93%

Question: What about the Activity (Salmonella enteritidis [14]) of the same compound?
Answer: 0.51 um

Question: What about the “inhibition (INH)” value (Salmonella enteritidis [15]) of the same compound?
Answer: 66%

Question: What about the “inhibition (INH)” value (Salmonella enteritidis [16]) of the same compound?
Answer: 90%

Question: And the Activity (Salmonella enteritidis [17])?
Answer: 1.02 um

Question: What about the Activity (Salmonella enteritidis [18]) of the same compound?
Answer: Active

Question: What about the Activity (Salmonella enteritidis [19]) of the same compound?
Answer: 0.45 um

Question: And the Activity (Salmonella enteritidis [20])?
Answer: inactive

Question: And the “inhibition (INH)” value (Salmonella enteritidis [21])?
Answer: 36%

Question: What about the Activity (Salmonella enteritidis [22]) of the same compound?
Answer: 1 um

Question: What about the Activity (Salmonella enteritidis [23]) of the same compound?
Answer: 1.16 um

Question: What about the Activity (Salmonella enteritidis [24]) of the same compound?
Answer: 0.46 um

Question: What about the MIC (Salmonella enteritidis [25]) of the same compound?
Answer: 0.12 µg/mL (≈ 0.362 µM)

Question: What about the “inhibition (INH)” value (Salmonella enteritidis [26]) of the same compound?
Answer: 36%

Question: What about the “inhibition (INH)” value (Salmonella enteritidis [27]) of the same compound?
Answer: 46%

Question: How did the MIC (Salmonella enteritidis [1]) turn out when `O=C(N[C@H](CO)[C@H](O)c1ccc([N+](=O)[O-])cc1)C(Cl)Cl` [CHLORAMPHENICOL] was run?
Answer: 16 µg/mL (≈ 49.5 µM)

Question: What about the MIC (Salmonella enteritidis [2]) of the same compound?
Answer: 2 µg/mL (≈ 6.19 µM)

Question: What about the MIC (Salmonella enteritidis [3]) of the same compound?
Answer: 4 µg/mL (≈ 12.4 µM)

Question: And the MIC (Salmonella enteritidis [4])?
Answer: 8 µg/mL (≈ 24.8 µM)

Question: What about the MIC (Salmonella enteritidis [5]) of the same compound?
Answer: 128 µg/mL (≈ 396 µM)

Question: And the MIC (Salmonella enteritidis [6])?
Answer: 2 µg/mL (≈ 6.19 µM)

Question: With `CC1(C)S[C@@H]2[C@H](NC(=O)[C@H](N)c3ccccc3)C(=O)N2[C@H]1C(=O)O` [AMPICILLIN] as the compound, how does the MIC (Salmonella enteritidis [1]) read?
Answer: 4 µg/mL (≈ 11.4 µM)

Question: And the MIC (Salmonella enteritidis [2])?
Answer: 0.5 µg/mL (≈ 1.43 µM)

Question: What about the MIC (Salmonella enteritidis [3]) of the same compound?
Answer: 1 µg/mL (≈ 2.86 µM)

Question: What about the MIC (Salmonella enteritidis [4]) of the same compound?
Answer: 4 µg/mL (≈ 11.4 µM)

Question: What about the MIC (Salmonella enteritidis [5]) of the same compound?
Answer: 16 µg/mL (≈ 45.8 µM)

Question: What about the MIC (Salmonella enteritidis [6]) of the same compound?
Answer: 1 µg/mL (≈ 2.86 µM)

Question: Which results are given for `CCn1cc(C(=O)O)c(=O)c2ccc(C)nc21` [NALIDIXIC ACID]?
Answer: MIC (Salmonella enteritidis [28]): 8 µg/mL (≈ 34.4 µM); MIC (Salmonella enteritidis [1]): > 256 µg/mL; MIC (Salmonella enteritidis [2]): > 256 µg/mL; MIC (Salmonella enteritidis [3]): > 256 µg/mL; MIC (Salmonella enteritidis [4]): > 256 µg/mL; MIC (Salmonella enteritidis [5]): > 256 µg/mL; MIC (Salmonella enteritidis [6]): > 256 µg/mL
